Test results reported in ChEMBL document CHEMBL1124180, “Asymmetric synthesis and properties of the enantiomers of the antibacterial agent 7-(3-aminopyrrolidin-1-yl)-1-(2,4-difluorophenyl)-1,4-dihydro-6- fluoro-4-oxo-1,8-naphthyridine-3-carboxylic acid hydrochloride” (J Med Chem, 1988).

Legend:
[1] = Solubility in aqueous media urine, pH 6.3; format: physicochemical; details: read-out: S
Mus musculus [2] = test: In vivo activity against Escherichia coli Juhl(100X LD50), when administered po( each compound tested at 3 doses with 10 animals); format: functional
Outline: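 Mice were challenged intraperitoneally with the organism. The compound was given orally as a total dose split into equal portions at 1 and 5 h post-infection. Three doses were used, with 10 animals per dose.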

Micrococcus luteus [3] = test: In vitro activity against Micrococcus luteus (ATCC 9341); format: functional
Outline: (§1)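 MIC determined by agar dilution on brain-heart infusion agar under aerobic conditions.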

Staphylococcus aureus [4] = test: In vitro activity against Staphylococcus aureus(45 RAR2); format: functional; outline: as §1
Pseudomonas aeruginosa [5] = test: In vitro activity against Pseudomonas aeruginosa (BMH10); format: functional; outline: as §1
Mus musculus [6] = test: In vivo activity against Pseudomonas aeruginosa A5007 (100X LD50), administered sc ( each compound tested at 3 doses with 10 animals); format: functional
Outline: (§2)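 Mice were challenged intraperitoneally with the organism. The compound was given subcutaneously as a total dose split into equal portions at 1 and 5 h post-infection. Three doses were used, with 10 animals per dose.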

Escherichia coli [7] = test: In vitro activity against Escherichia coli (SS).; format: functional
Outline: (§3)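 MIC for aerobic bacteria, measured on brain-heart infusion agar.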

Escherichia coli [8] = test: In vitro activity against Escherichia coli (H560); format: functional; outline: as §3
[9] = tested on: Staphylococcus epidermidis; test: In vitro activity against Staphylococcus epidermidis (3519); format: functional; outline: as §1
[10] = Solubility in aqueous media 0.15 N sulfate, pH 5.4; format: physicochemical; details: read-out: S
[11] = Solubility in aqueous media Ringer's buffer,pH7.4; format: physicochemical; details: pH 7.4
Micrococcus luteus [12] = test: In vitro activity against Micrococcus luteus (ATCC 4698); format: functional; outline: as §1
Enterococcus faecium = test: In vitro activity against Enterococcus faecium (ATCC 8043).; format: functional; outline: as §1
Providencia stuartii = test: In vitro activity against Providencia stuartii (CMX 640); format: functional; outline: as §1
[13] = Solubility in aqueous media 0.15Nacetate, pH 6.1; format: physicochemical; details: 0.15 N acetate, read-out: S
Staphylococcus aureus [14] = test: In vitro activity against Staphylococcus aureus(CMX 503A); format: functional; outline: as §1
Staphylococcus aureus [15] = test: In vitro activity against Staphylococcus aureus(ATCC 6538P); format: functional; outline: as §1
Streptococcus pyogenes [16] = test: In vitro activity against Streptococcus pyogenes (EES61); format: functional; outline: as §1
[17] = Solubility in aqueous media 0.1 N chloride, pH 6.5; format: physicochemical; details: read-out: S
Acinetobacter sp. = test: In vitro activity against Acinetobacter sp.(CMX 669).; format: functional; outline: as §1
Klebsiella pneumoniae = test: In vitro activity against Klebsiella pneumoniae (ATCC 8045).; format: functional; outline: as §1
Streptococcus agalactiae = test: In vitro activity against Streptococcus agalactiae (CMX 508).; format: functional; outline: as §1
Mus musculus [18] = test: In vivo activity against Pseudomonas aeruginosa A5007 (100X LD50), administered sc( each compound tested at 3 doses with 10 animals); format: functional; outline: as §2
[19] = Solubility in aqueous media urine, pH 5.1; format: physicochemical; details: read-out: S
[20] = Solubility in aqueous media urine, pH 5.7; format: physicochemical; details: read-out: S
Escherichia coli [21] = test: In vitro activity against Escherichia coli (DC-2); format: functional; outline: as §3
Streptococcus pyogenes [22] = test: In vitro activity against Streptococcus pyogenes (2548 INDUC).; format: functional; outline: as §1
Staphylococcus aureus [23] = test: In vitro activity against Staphylococcus aureus(CMX 686B); format: functional; outline: as §1
[24] = Solubility in aqueous media 0.15 N phosphate, pH 5.6; format: physicochemical; details: read-out: S
Pseudomonas aeruginosa [25] = test: In vitro activity against Pseudomonas aeruginosa (A5007).; format: functional; outline: as §1
Staphylococcus aureus [26] = test: In vitro activity against Staphylococcus aureus (A5177); format: functional; outline: as §1
Staphylococcus aureus [27] = test: In vitro activity against Staphylococcus aureus(45); format: functional; outline: as §1
Escherichia coli [28] = test: In vitro activity against Escherichia coli Juhl; format: functional; outline: as §3
Pseudomonas aeruginosa [29] = test: In vitro activity against Pseudomonas aeruginosa (K799/WT).; format: functional; outline: as §1
Streptococcus equinus = test: In vitro activity against Streptococcus bovis (A5169).; format: functional; outline: as §1
Escherichia coli [30] = test: In vitro activity against Escherichia coli (KNK437); format: functional; outline: as §3
Streptococcus pyogenes [31] = test: In vitro activity against Streptococcus pyogenes(930 CONST).; format: functional; outline: as §1
[32] = Solubility in aqueous media urine, pH 7.0; format: physicochemical; details: read-out: S
Mus musculus [33] = test: In vivo activity against Escherichia coli Juhl(100X LD50), when administered sc( each compound tested at 3 doses with 10 animals); format: functional; outline: as §2
Burkholderia cepacia = test: In vitro activity against Pseudomonas cepacia (296I); format: functional; outline: as §1
Klebsiella aerogenes = test: In vitro activity againsT Enterobacter aerogenes (ATCC 13048).; format: functional; outline: as §1
Staphylococcus aureus [34] = test: In vitro activity against Staphylococcus aureus(CMX 553); format: functional; outline: as §1

`Cl.NC1CCN(c2nc3c(cc2F)c(=O)c(C(=O)O)cn3-c2ccc(F)cc2F)C1` (configuration not stated) showed a solubility [1] of 12.7 µg/mL, an ED50 (Mus musculus [2]) of 1.2 mg/kg and an MIC (Micrococcus luteus [3]) of 1.56 µg/mL. For the same compound, the MIC (Staphylococcus aureus [4]) was 0.1 µg/mL, the MIC (Pseudomonas aeruginosa [5]) was 0.1 µg/mL and the ED50 (Mus musculus [6]) was 0.4 mg/kg. For the same compound, the MIC (Escherichia coli [7]) was 0.01 µg/mL, the MIC (Escherichia coli [8]) was 0.02 µg/mL and the MIC [9] was 0.05 µg/mL. The solubility [10] was 6.5 µg/mL, the solubility [11] was 8 µg/mL and the MIC (Micrococcus luteus [12]) was 0.78 µg/mL. For the same compound, the MIC (Enterococcus faecium) was 0.2 µg/mL, the MIC (Providencia stuartii) was 1.56 µg/mL and the solubility [13] was 1.7 µg/mL. The MIC (Staphylococcus aureus [14]) was 0.05 µg/mL, the MIC (Staphylococcus aureus [15]) was 0.02 µg/mL and the MIC (Streptococcus pyogenes [16]) was 0.2 µg/mL. The solubility [17] was 1.2 µg/mL, the MIC (Acinetobacter sp.) was 0.05 µg/mL and the MIC (Klebsiella pneumoniae) was 0.02 µg/mL. For the same compound, the MIC (Streptococcus agalactiae) was 0.39 µg/mL, the ED50 (Mus musculus [18]) was greater than 25 mg/kg and the solubility [19] was 23.5 µg/mL. It also gave a solubility [20] of 16.3 µg/mL, an MIC (Escherichia coli [21]) of 0.2 µg/mL and an MIC (Streptococcus pyogenes [22]) of 0.2 µg/mL. The MIC (Staphylococcus aureus [23]) was 0.05 µg/mL, the solubility [24] was 1.8 µg/mL and the MIC (Pseudomonas aeruginosa [25]) was 0.2 µg/mL. It also gave an MIC (Staphylococcus aureus [26]) of 0.05 µg/mL, an MIC (Staphylococcus aureus [27]) of 0.1 µg/mL and an MIC (Escherichia coli [28]) of 0.02 µg/mL. It also gave an MIC (Pseudomonas aeruginosa [29]) of 0.1 µg/mL, an MIC (Streptococcus equinus) of 0.2 µg/mL and an MIC (Escherichia coli [30]) of 0.02 µg/mL. It also gave an MIC (Streptococcus pyogenes [31]) of 0.2 µg/mL, a solubility [32] of 12.2 µg/mL and an ED50 (Mus musculus [33]) of 0.2 mg/kg. The MIC (Burkholderia cepacia) was 6.2 µg/mL, the MIC (Klebsiella aerogenes) was 0.1 µg/mL and the MIC (Staphylococcus aureus [34]) was 0.05 µg/mL.
